From ChEMBL document CHEMBL4396889, “From Inhibition to Degradation: Targeting the Antiapoptotic Protein Myeloid Cell Leukemia 1 (MCL1)” (J Med Chem, 2019)

Tests used:
Assay type in all cases: cell-based
[1] = molecular target: T1, Protein cereblon/Induced myeloid leukemia cell differentiation protein Mcl-1 (Homo sapiens) (UniProt Q07820+Q96SW2); experiment: Protac activity at Cereblon/MCL1 long isoform in wild type human OPM2 cells at 100 nM after 48 hrs by immunoblot analysis relative to control
T1 sequence (Q07820 whole entry, looked up, canonical isoform): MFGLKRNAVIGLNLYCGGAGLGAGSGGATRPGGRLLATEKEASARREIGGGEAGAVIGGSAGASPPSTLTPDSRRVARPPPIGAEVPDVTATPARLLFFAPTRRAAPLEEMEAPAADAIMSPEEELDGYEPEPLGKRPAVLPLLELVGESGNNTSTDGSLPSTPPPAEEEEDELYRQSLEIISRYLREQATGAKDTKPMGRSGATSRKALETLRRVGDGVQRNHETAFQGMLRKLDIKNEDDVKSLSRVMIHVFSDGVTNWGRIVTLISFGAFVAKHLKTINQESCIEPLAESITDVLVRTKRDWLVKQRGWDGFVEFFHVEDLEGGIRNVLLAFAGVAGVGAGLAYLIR
T1 sequence (Q96SW2 whole entry, looked up, canonical isoform): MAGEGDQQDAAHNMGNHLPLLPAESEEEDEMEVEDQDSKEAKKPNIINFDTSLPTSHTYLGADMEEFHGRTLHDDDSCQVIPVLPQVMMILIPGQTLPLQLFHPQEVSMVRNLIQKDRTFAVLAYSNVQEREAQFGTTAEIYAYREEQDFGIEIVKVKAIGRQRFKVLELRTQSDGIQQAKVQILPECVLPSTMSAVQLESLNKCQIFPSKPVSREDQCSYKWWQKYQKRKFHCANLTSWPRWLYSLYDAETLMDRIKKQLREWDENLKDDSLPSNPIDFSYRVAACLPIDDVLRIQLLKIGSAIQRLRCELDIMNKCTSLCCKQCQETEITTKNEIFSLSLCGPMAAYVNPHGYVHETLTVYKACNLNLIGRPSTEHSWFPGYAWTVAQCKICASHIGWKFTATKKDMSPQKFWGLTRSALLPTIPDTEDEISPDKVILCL
In short: (§1)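 OPM2 multiple myeloma cells, wild type or CRBN-knockout, were treated for 48 h with degrader or DMSO vehicle. MCL1 long and short isoforms were detected by immunoblot and levels compared with DMSO controls.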

[2] = molecular target: T1, Protein cereblon/Induced myeloid leukemia cell differentiation protein Mcl-1 (Homo sapiens); experiment: Protac activity at Cereblon/MCL1 in human OPM2 cells assessed as protein abundance at 500 nM after 48 hrs by immunoblot analysis relative to control; in short: as §1
[3] = molecular target: T1, Protein cereblon/Induced myeloid leukemia cell differentiation protein Mcl-1 (Homo sapiens); experiment: Protac activity at Cereblon/MCL1 long isoform in human MM1S cells assessed as MCL1 long isoform level at 300 nM pre-incubated for 72 hrs followed by cycloheximide addition and measured after 120 mins by immunoblot analysis (reference value: 55%)
In short: (§2)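 Cycloheximide chase: cells were treated for 72 h with DMSO or degrader, with cycloheximide added for the final 30, 60 or 120 min. OPM2 and MM1.S cells were used, and wild-type OPM2 was compared with OPM2 CRBN-/- at 60 and 120 min. MCL1 was detected by immunoblot.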

[4] = molecular target: Induced myeloid leukemia cell differentiation protein Mcl-1 (Homo sapiens, UniProt Q07820); experiment: Induction of MCL1 short isoform degradation in CRBN-/- human OPM2 cells assessed as protein abundance at 300 nM pre-incubated for 72 hrs followed by cycloheximide addition and measured after 120 mins by immunoblot analysis (reference value: 16%); in short: as §2
Chain of Induced myeloid leukemia cell differentiation protein Mcl-1 (Q07820 whole entry, canonical isoform): as the sequence (Q07820 whole entry, looked up, canonical isoform) above

[5] = molecular target: T1, Protein cereblon/Induced myeloid leukemia cell differentiation protein Mcl-1 (Homo sapiens); experiment: Protac activity at Cereblon/MCL1 short isoform in wild type human OPM2 cells assessed as MCL1 short isoform level at 300 nM pre-incubated for 72 hrs followed by cycloheximide addition and measured after 60 mins by immunoblot analysis (reference value: 64%)
In short: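 OPM2 wild-type and OPM2 CRBN-/- cells were treated for 72 h with compound or DMSO, with cycloheximide present for the final 60 or 120 min. MCL1 was detected by immunoblot.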

[6] = tested on: OPM-2; experiment: Cytotoxicity against CRBN-/- human OPM2 cells assessed as reduction in cell viability at 50 to 10000 nM after 48 hrs by CellTiter-96 Cell Viability Assay; settings: opm-2, 48 h, 10 µM

Cc1nn(C)c(COc2ccc(N3CCN(S(=O)(=O)N(C)C)CC3)cc2)c1-c1cccc2c(CCCOc3cccc4ccccc34)c(C(=O)O)n(CCN3CCN(C(=O)COc4cccc5c4C(=O)N(C4CCC(=O)NC4=O)C5=O)CC3)c12 (stereo unspecified)
Activity [1]: 69% | Activity [2]: 58% | Activity [3]: 40% | Activity [4]: 25% | Activity [5]: 14% | Activity [6]: Toxic
